# System: MS2 coat protein
# Test: apparent Kd, MS2 coat protein; higher = weaker binding; RNA-MaP array
# In short: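 With or without input ligand, designed RNAs transcribed on an Illumina sequencing chip from sequenced DNA templates were incubated at room temperature with fluorescently labeled MS2 coat protein at 1.5 nM to 3 μM. The buffer was Tris-HCl pH 7.5 with KCl, MgCl2, BSA, DTT, tRNA and Tween20, and incubation ran 0.8–1.5 h at the lowest and 10–20 min at the highest concentrations. Apparent Kd is reported as the median of fits to binding curves from individual clusters. Designs measured on fewer than 10 clusters are not included.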
# [1] = designed as: OFF switch for flavin mononucleotide, no ligand
# [2] = ligand present: flavin mononucleotide, designed as: OFF switch for flavin mononucleotide
# [3] = designed as: ON switch for tryptophan, no ligand
# [4] = ligand present: tryptophan, designed as: ON switch for tryptophan
# [5] = designed as: ON switch for flavin mononucleotide, no ligand
# [6] = ligand present: flavin mononucleotide, designed as: ON switch for flavin mononucleotide
# [7] = designed as: OFF switch for theophylline, no ligand
# [8] = ligand present: theophylline, designed as: OFF switch for theophylline
Sequence,apparent Kd [1],apparent Kd [2],also measured
CUUAACAAAGGAUAUACACAAAUGAUUAAGGUGCCGGGAAAACAUGAGGAUCACCCAUGUAGAAGGUUGUAACA,8.1 nM,7.75 nM,–
ACAGGUAGAGGAUAUCGUGAAAGUCACAUGAGGAUCACCCAUGUGGUAAGCAUGUACGCCCGAGAAGGCUAACCGC,7.57 nM,12.4 nM,–
CGGAGUAUGACGGCCGCCACUUGCCGGGCGCAGCUGGCUGCUUGACAUGAGGAUCACCCAUGUCCAAGGACCGGGUCAUUCCUCG,–,–,apparent Kd [3]: 121 nM; apparent Kd [4]: 83.9 nM
CACUUCAUAAUAGGAUAUCAUGGAUGACAUGAGGAUCACCCAUGUCCGCACUCUUCAACUACACGUGAGAAGGAUUCGCGGGUC,–,–,apparent Kd [5]: 194 nM; apparent Kd [6]: 130 nM
ACAAUGUGAGGAUAUCGUAAGCAUGACUAUGGCGCUAACACCGAGAAGGCACAUGAGGAUCACCCAUGUCCUGA,6.84 nM,10.7 nM,–
CCGCGCACUGGAGGAUAUAAUCGAACAUGAGGAUCACCCAUGUUAGACGUGGUACGAGCGUUCCAUUAGAAGGCCACUCUGCGU,27.1 nM,52.8 nM,–
AUACUAAACAUGAGGAUCACCCAUGUGACGUCAGGUCAGUUGAGAAGGCUAGGGAUGCUAGAUGUAGAGGAUAUCAGCGACGGA,15.4 nM,9.76 nM,–
CAAAACAUGAGGAUCACCCAUGUAGAUACGUGAAAAUUAUGGGAGGAUAUACAAUAGGACUGUAUGAAGAAGGCCCGAAAGCCA,–,–,apparent Kd [5]: 20 nM; apparent Kd [6]: 18.5 nM
UGGUCACAUGAGGAUCACCCAUGUAAGGAUAUCCGCGCCAUAGAGGAAAAGACGGUAUGGAGAAGGUACAGCUU,29.9 nM,26.9 nM,–
AUUUAAAAGUUAGGAUAUCUCAUCAGCUCAAUAGAUGACAUGAGGAUCACCCAUGUGACCAAAGGAGAGAAGGAACUCAUAAUG,65.1 nM,31.4 nM,–
ACCUAAGCCACAGAUACCAGAGUAAUAGGCCAAUUUCAAAACAUGAGGAUCACCCAUGUACUCCCUUGGCAGCUGCGAAUCGAAA,–,–,apparent Kd [7]: 10.9 nM; apparent Kd [8]: 15.2 nM
GCGCGCGUAGUCAGGAUAUGGUAUAAGUAACUUGGCCAGAAGGGACAUGAGGAUCACCCAUGUGCAUUGCUAGC,9.16 nM,9.47 nM,–
AACCGACAUGAGGAUCACCCAUGUGAGGAUAUGUUCGAGCUGGCAGGACCACCCUGGGACAGAAGGCACGUGAA,11.2 nM,17.7 nM,–
GUGUACUUUGAAGGAUAUAACGGCGGCAUUUUCUUAGAAGGUCAAGGGACAUGAGGAUCACCCAUGUUAACAUUGGUUCUAACA,10.6 nM,17.5 nM,–
ACUCUAAGAUGAGGAUAUCACAUCUUAUCGCCACGGUGGCUUCACAUGAGGAUCACCCAUGUAUGUGAGAAGGCAUUUCCGGAC,24.1 nM,20.7 nM,–
AAAGCUACCAAAGGAUAUUGUUUCCAUCACACAUGAGGAUCACCCAUGUAGCCAUAAACGGAUCGCAAGAAGGUUGGGAAAGUG,–,–,apparent Kd [5]: 18.3 nM; apparent Kd [6]: 9.07 nM
GGAUCACAUGAGGAUCACCCAUGUAAAGACGAUACAGGAUAUGACAGAACACGCAUCGUUUCAGAAGGGUAUAGUG,–,–,apparent Kd [5]: 66.9 nM; apparent Kd [6]: 47.6 nM
CUGUGAGUAGGAUAUGAUCACAAGUACAUGAGGAUCACCCAUGUGUGGCUCUGUACCGCCUCAGAAGGACUCGUCU,28 nM,94.8 nM,–
GUUAGUUACACGGCCGCCACUCUUUGGCUUGGCUCAAGCUCCCAACAUGAGGAUCACCCAUGUCAGAGGACCGGGUGAACAACGU,–,–,apparent Kd [3]: 134 nM; apparent Kd [4]: 112 nM
ACAUGAGGAUCACCCAUGUUUGACUGGGCUUGCUCUCGCCGUAGAAGGUUUCAUUAAGUAGAGGAAAAGGAUAUACACUGGGCC,12.2 nM,10.7 nM,–
GAAUCAUGACAGAAGGCACGGAAUACCCGGCUGUGAGGAUAUGUUUGAAAACAGACAUGAGGAUCACCCAUGUCCGAAGUGUCU,301 nM,555 nM,–
AAUCGCAAUUGAGGAUAUUGAACUGAAUUGGCCACAUGAGGAUCACCCAUGUGACCUGUCUCCGUCAAGAAGGCAAUGUGGUGG,–,–,apparent Kd [5]: 5.61 nM; apparent Kd [6]: 4.81 nM
GACCACAUGAGGAUCACCCAUGUCUUGGUCCGAGGACCGGUACGGCCGCCACUCGAGAGCCGUACAAAUAAACGGAGUGCCAUCA,–,–,apparent Kd [3]: 15.9 nM; apparent Kd [4]: 13.5 nM
UCGAUGGUAUCUGAUACCAGUAGCGUGCGUUACAUGAGGAUCACCCAUGUGCCUAUACUUUACCCUUGGCAGCAGUGGAUUCGAU,–,–,"apparent Kd (designed as: ON switch for theophylline, no ligand): 207 nM; apparent Kd (ligand present: theophylline, designed as: ON switch for theophylline): 58.5 nM"
GGUAGUACCGUAGGAUAUUCCGCUUACAUGAGGAUCACCCAUGUGGCUGGUAUUUCGUCAAAGAAGAAGAAGGACGUCUGCGCG,6.85 nM,6.43 nM,–
UUUACCGACACAGAUCACUAAAACCUUGAUACCAGUCCCAGUGGCGACCCUUGGCAGCAAUAUACAUGAGGAUCACCCAUGUGCA,–,–,apparent Kd [7]: 14.7 nM; apparent Kd [8]: 16.7 nM

# From the EternaBench riboswitch data
